Measured values reported in article PMC6679735 (Biochimica et biophysica acta. Molecular and cell biology …, 2019).
Where two headings read alike, the source gives them in different places. One block for each molecule: values may come before it.

Tests used:
[1] = test system: Npc1^I1061T/I1061T mice; experiment: Lipidomic profiling of liver and brain after six-week treatment; assay type: in vivo, mouse; conditions: six weeks weekly treatment, versus vehicle
[2] = test system: NPC1 cat model; conditions: 4000 mg/kg HPβCD; cited from earlier work
[3] = test system: NPC1 patients; conditions: Phase 1/2a trial; cited from earlier work
[4] = Maximum drug concentration of HPβCD after a peripheral dose; assay type: in vivo; conditions: peripheral dose of 4000 mg/kg HPβCD with PEG400/DMSO; extrapolated
[5] = direct CNS administration; cited from earlier work
[6] = test system: histone H3; experiment: Acute histone H3 acetylation in liver by western blot, 1 h after single dose; assay type: in vivo, C57BL/6J mice; conditions: one hour post single injection, versus vehicle
[7] = test system: human NPC1^I1061T fibroblasts; experiment: Filipin LSO compartment ratio dose response in fibroblasts; assay type: cell-based; conditions: 72 h, 40 nM to 10 μM
Outline: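 Human fibroblasts in MEM with 5% FBS, seeded in 384-well plates at 450 cells/well and incubated overnight. Test compound added at 40 nM–10 μM final; DMSO control on each plate. After 72 h, cells were PBS-washed, fixed in 1.5% PFA, and stained with 50 μg/ml filipin plus Draq5. Automated imaging at four sites/well gave the LSO compartment ratio, normalised to DMSO. Four wells per condition, three experiments.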

[8] = test system: murine embryonic fibroblasts and human fibroblasts expressing the NPC1^I1061T protein; conditions: cited from earlier work
[9] = test system: bone marrow-derived macrophages from Npc1^I1061T/I1061T mice; experiment: Filipin LSO assay in bone marrow-derived macrophages; assay type: cell-based, mouse
[10] = test system: Npc1^I1061T/I1061T mice; assay type: in vivo, mouse; conditions: liver; six weeks treatment, versus vehicle
Outline: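 Mice were dosed i.p. at 10 μL/g from four weeks of age, weekly for six weeks (one arm three times weekly). HPβCD was 2000 mg/kg (4000 mg/kg in the 3x/wk arm). Saline perfusion 1 h after the last dose. PFA-fixed liver was cut at 35 μm on a vibratome and stained with 0.005% filipin in PBS, with a DMSO-only control. Two blinded reviewers scored hepatocyte staining 0–5.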

[11] = test system: NPC1^I1061T protein; assay type: in vivo, mouse; conditions: six weeks treatment, versus vehicle
[12] = assay type: in vivo, C57BL/6J mice
Outline: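 Five-week-old male C57BL/6J mice received a single i.p. injection (10 μL/g). Plasma, liver and brain were harvested at 0.25, 1, 2, 4 and 7 h, n=4 per time point. Analyte was measured by LC-MS/MS on a C18 column with a d5-labelled internal standard and eight duplicate calibrators. Non-compartmental parameters used mean concentrations of 3–4 mice per time point; AUC by the linear trapezoidal method.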

[13] = test system: histone H3; experiment: Histone H3 acetylation in liver and brain after six-week treatment; assay type: in vivo, Npc1^I1061T/I1061T mice; conditions: end of six-week treatment, one hour after final dose
Outline: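 Four-week-old mice were dosed weekly i.p. at 10 μL/g for six weeks and harvested 1 h after the final dose. Frozen cortex was homogenised in TNEN buffer (pH 8) with protease inhibitors and 1 mM PMSF, then spun at 10,000 × g for 10 min at 4°C. Equal protein was run on 4–12% Bis-Tris gels and blotted with anti-H3 (1:10,000) and anti-acetyl-H3 (1:1000). Hsp90 was the loading control; detection by chemiluminescence.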

[14] = test system: Npc1^nmf164 mice; conditions: 150mg/kg vorinostat in PEG/DMSO vehicle; cited from earlier work
[15] = male, C57BL/6J, mouse, brain, ip, 50 mg/kg
[16] = male, C57BL/6J, mouse, liver, ip, 50 mg/kg
[17] = male, C57BL/6J, mouse, plasma, ip, 50 mg/kg

Structure (SMILES): CC(=O)Nc1ccc(C(=O)Nc2ccccc2N)cc1 [CI994]
Lipid storage in liver (lipidomics, sphingolipid and sterol species) [1]: none of the treatment groups administered formulations containing vorinostat, CI994, or IVA alone showed evidence of lipid reduction

Maximum drug concentration achieved [4]: ~ 15 μM
Structure (SMILES): CC(O)COC[C@H]1O[C@@H]2O[C@H]3[C@H](O)[C@@H](O)[C@@H](O[C@H]4[C@H](O)[C@@H](O)[C@@H](O[C@H]5[C@H](O)[C@@H](O)[C@@H](O[C@H]6[C@H](O)[C@@H](O)[C@@H](O[C@H]7[C@H](O)[C@@H](O)[C@@H](O[C@H]8[C@H](O)[C@@H](O)[C@@H](O[C@H]1[C@H](O)[C@H]2O)O[C@@H]8COCC(C)O)O[C@@H]7COCC(C)O)O[C@@H]6COCC(C)O)O[C@@H]5COCC(C)O)O[C@@H]4COCC(C)O)O[C@@H]3COCC(C)O (stereo partly drawn) [HPβCD, 2-hydroxypropyl-β-cyclodextrin]
Toxicity of peripheral dose [2]: toxic in the NPC1 cat model
Neurodegenerative disease progression [3]: effective in slowing neurodegenerative disease progression
Drug concentration achieved in CSF [5]: 1000 µM
Liver histone H3 acetylation (acetylated H3 / total H3) [6]: did not increase H3 acetylation acutely

Structure (SMILES): O=C(O)CCCCCCC(=O)Nc1ccccc1 [IVA, 8-oxo-8-(phenylamino)octanoic acid]
Effect on lysosomal cholesterol storage (filipin LSO compartment ratio) [7]: had no effect on cholesterol storage
Lipid storage in liver (lipidomics, sphingolipid and sterol species) [1]: none of the treatment groups administered formulations containing vorinostat, CI994, or IVA alone showed evidence of lipid reduction
Liver histone H3 acetylation (acetylated H3 / total H3) [6]: No increase in acetylation

Vorinostat Cmax, brain ([12]; brain, single i.p. dose): 1163 ng/mL
Vorinostat Cmax, liver ([12]; liver, single i.p. dose): 209 ng/mL
AUC(0-t) [12, 15]: 1240 ng·h/mL
Tmax [12, 15]: 15 min
AUC(0-t) [12, 16]: 513 ng·h/mL
Tmax [12, 16]: 15 min
AUC(0-inf) [12, 17]: 7600 ng·h/mL
AUC(0-t) [12, 17]: 7540 ng·h/mL
Cmax [12, 17]: 10500 ng/mL
Tmax [12, 17]: 15 min
half-life [12, 17]: 40.8 min
Structure (SMILES): O=C(CCCCCCC(=O)Nc1ccccc1)NO [vorinostat, suberoylanilide hydroxamic acid]
Cholesterol storage [8]: effective in reducing cholesterol storage
Reduction of cholesterol accumulation in differentiated macrophages ([9]; 4 nM to 10 μM, 48h or 72h): not effective at reducing the cholesterol accumulation
Cholesterol accumulation in LSOs (filipin intensity) at 330 nM ([9]; 330 nM, normalized to DMSO treated cells): slight decrease in cholesterol accumulation
Concentration toxic to BMMs ([9]; 48h or 72h treatment): above 1 μM
Hepatocyte filipin staining (cholesterol storage) [10]: did not alter cholesterol levels
Effect on lysosomal cholesterol storage (filipin LSO compartment ratio) [7]: reduces lysosomal cholesterol
NPC1^I1061T protein expression in liver [11]: reduction of NPC1 protein
Ratio of acetylated histone H3 to total histone H3 in brain ([13]; brain): showed an increase in the ratio
Ratio of acetylated histone H3 to total histone H3 in liver ([13]; liver): significant increase in the ratio of acetylated histone H3 relative to total histone H3
Lipid storage in liver (lipidomics, sphingolipid and sterol species) [1]: modest reduction in only a single lipid species (MCer 24:0)
Efficacy on disease progression, life span, or weight loss [14]: did not show efficacy
Liver pathology and function [14]: limited improvement in liver pathology and function
NPC1 mutant protein expression and lipid accumulation [14]: remained unchanged
Liver histone H3 acetylation (acetylated H3 / total H3) [6]: Increased histone 3 acetylation
